Key:
[1] = tested on: TMD8; assay: Cell cycle arrest in human TMD8 cells assessed as accumulation at S phase at 100 nM after 48 hrs by propidium iodide staining-based flow cytometric method (reference value: 34.15%); assay type: functional
[2] = tested on: Mus musculus; assay: Toxicity in CB17 SCID nude mouse xenografted with human TMD8 cells assessed as change in body weight at 15 mg/kg, po qd administered for 13 consecutive days measured during compound dosing up to day 17 post dose; assay type: organism-based; details: in vivo
[3] = tested on: TMD8; assay: Induction of apoptosis in human TMD8 cells assessed as late apoptotic cells at 10 nM after 72 hrs by Annexin-FITC/propidium iodide staining-based flow cytometric method (reference value: 3.2%); assay type: functional
[4] = biological target: T1, Receptor-type tyrosine-protein kinase FLT3 (Homo sapiens, UniProt P36888); assay: Inhibition of recombinant human FLT3 using Poly(Glu, Tyr) 4:1 as substrate after 1 hr by ELISA
T1 sequence (P36888 whole entry): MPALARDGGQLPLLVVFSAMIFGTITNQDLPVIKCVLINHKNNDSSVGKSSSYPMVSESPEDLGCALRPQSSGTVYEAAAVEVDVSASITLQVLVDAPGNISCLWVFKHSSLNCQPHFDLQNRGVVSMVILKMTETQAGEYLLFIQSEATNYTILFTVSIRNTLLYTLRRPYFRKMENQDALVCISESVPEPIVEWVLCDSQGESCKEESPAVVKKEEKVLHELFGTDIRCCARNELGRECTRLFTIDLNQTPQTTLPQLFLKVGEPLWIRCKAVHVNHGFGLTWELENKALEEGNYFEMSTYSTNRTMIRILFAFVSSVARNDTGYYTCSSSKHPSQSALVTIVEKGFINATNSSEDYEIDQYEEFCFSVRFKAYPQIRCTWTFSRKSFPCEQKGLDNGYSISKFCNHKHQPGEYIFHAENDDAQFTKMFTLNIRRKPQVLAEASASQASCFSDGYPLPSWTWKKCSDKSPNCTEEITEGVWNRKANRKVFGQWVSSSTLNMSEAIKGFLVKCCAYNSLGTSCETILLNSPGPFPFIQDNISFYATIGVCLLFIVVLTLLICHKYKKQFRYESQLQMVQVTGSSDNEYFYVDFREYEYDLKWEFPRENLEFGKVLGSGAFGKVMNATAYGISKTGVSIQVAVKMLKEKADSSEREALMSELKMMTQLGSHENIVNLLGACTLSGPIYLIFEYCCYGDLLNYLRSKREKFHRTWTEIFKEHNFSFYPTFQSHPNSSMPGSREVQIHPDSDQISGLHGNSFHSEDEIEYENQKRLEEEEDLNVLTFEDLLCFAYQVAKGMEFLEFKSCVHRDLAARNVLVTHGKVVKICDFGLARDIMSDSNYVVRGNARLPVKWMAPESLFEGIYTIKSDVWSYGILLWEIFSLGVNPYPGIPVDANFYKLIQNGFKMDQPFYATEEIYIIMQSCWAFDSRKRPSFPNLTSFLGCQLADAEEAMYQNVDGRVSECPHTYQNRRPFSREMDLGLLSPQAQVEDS
Method in brief: (§1)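 Kinase activity was measured by ELISA on wells precoated with 20 µg/mL poly(Glu,Tyr) 4:1. Enzyme was incubated with compound in 50 mM HEPES pH 7.4, 20 mM MgCl2, 0.1 mM MnCl2, 0.2 mM Na3VO4, 1 mM DTT with 5 µM ATP at 37 °C for 1 h. Phosphotyrosine was detected with PY99 antibody, HRP secondary and OPD, read at A492. IC50 is the mean of duplicates.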

[5] = Drug metabolism in rat liver microsomes assessed as (S)-4-(4-(4,7-diamino-6-methylene-7,8-dihydro-6H-pyrimido[5,4-b]pyrrolizin-5-yl)phenoxy)phenol formation after 3 hrs; assay type: ADME, microsome
[6] = tested on: TMD8; assay: Cell cycle arrest in human TMD8 cells assessed as accumulation at G1 phase after 48 hrs by propidium iodide staining-based flow cytometric method; assay type: functional
[7] = Drug metabolism in human liver microsomes assessed as (S,E)-N-(4-amino-6-methylene-5-(4-phenoxyphenyl)-7,8-dihydro-6H-pyrimido[5,4-b]pyrrolizin-7-yl)-3-hydroxyacrylamide formation after 3 hrs; assay type: ADME, microsome
[8] = biological target: Ephrin type-A receptor 2 (Homo sapiens, UniProt P29317); assay: Inhibition of recombinant human EPHA2 using Poly(Glu, Tyr) 4:1 as substrate after 1 hr by ELISA
[9] = Drug metabolism in mouse liver microsomes assessed as N-((S)-4-amino-6-methylene-5-(4-phenoxyphenyl)-7,8-dihydro-6H-pyrimido[5,4-b]pyrrolizin-7-yl)-2,3-dihydroxypropanamide formation after 3 hrs; assay type: ADME, microsome
[10] = Cmax in rat at 3 mg/kg, po; assay type: ADME, organism-based; parameters: dose 3 mg/kg, route oral; details: in vivo
Method in brief: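 Rats dosed orally at 3 mg/kg; vehicle DMSO, Tween 80, normal saline; values are the average of three determinations.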

[11] = biological target: Epidermal growth factor receptor (Homo sapiens, UniProt P00533); assay: Inhibition of recombinant human EGFR using Poly(Glu, Tyr) 4:1 as substrate after 1 hr by ELISA; method in brief: as §1
[12] = tested on: TMD8; assay: Induction of apoptosis in human TMD8 cells assessed as late apoptotic cells at 100 nM after 72 hrs by Annexin-FITC/propidium iodide staining-based flow cytometric method (reference value: 3.2%); assay type: functional
[13] = biological target: Receptor tyrosine-protein kinase erbB-2 (Homo sapiens, UniProt P04626); assay: Inhibition of recombinant human ErbB2 using Poly(Glu, Tyr) 4:1 as substrate after 1 hr by ELISA; method in brief: as §1
[14] = tested on: TMD8; assay: Cell cycle arrest in human TMD8 cells assessed as accumulation at G1 phase at 100 nM after 48 hrs by propidium iodide staining-based flow cytometric method (reference value: 51.33%); assay type: functional
[15] = tested on: TMD8; assay: Induction of apoptosis in human TMD8 cells assessed as late apoptotic cells at 1000 nM after 72 hrs by Annexin-FITC/propidium iodide staining-based flow cytometric method (reference value: 3.2%); assay type: functional
[16] = tested on: TMD8; assay: Induction of apoptosis in human TMD8 cells assessed as early apoptotic cells at 10 nM after 72 hrs by Annexin-FITC/propidium iodide staining-based flow cytometric method (reference value: 7.98%); assay type: functional
[17] = tested on: TMD8; assay: Induction of apoptosis in human TMD8 cells assessed as early apoptotic cells at 100 nM after 72 hrs by Annexin-FITC/propidium iodide staining-based flow cytometric method (reference value: 7.98%); assay type: functional

Receptor tyrosine-protein kinase erbB-2, sequence (P04626 whole entry): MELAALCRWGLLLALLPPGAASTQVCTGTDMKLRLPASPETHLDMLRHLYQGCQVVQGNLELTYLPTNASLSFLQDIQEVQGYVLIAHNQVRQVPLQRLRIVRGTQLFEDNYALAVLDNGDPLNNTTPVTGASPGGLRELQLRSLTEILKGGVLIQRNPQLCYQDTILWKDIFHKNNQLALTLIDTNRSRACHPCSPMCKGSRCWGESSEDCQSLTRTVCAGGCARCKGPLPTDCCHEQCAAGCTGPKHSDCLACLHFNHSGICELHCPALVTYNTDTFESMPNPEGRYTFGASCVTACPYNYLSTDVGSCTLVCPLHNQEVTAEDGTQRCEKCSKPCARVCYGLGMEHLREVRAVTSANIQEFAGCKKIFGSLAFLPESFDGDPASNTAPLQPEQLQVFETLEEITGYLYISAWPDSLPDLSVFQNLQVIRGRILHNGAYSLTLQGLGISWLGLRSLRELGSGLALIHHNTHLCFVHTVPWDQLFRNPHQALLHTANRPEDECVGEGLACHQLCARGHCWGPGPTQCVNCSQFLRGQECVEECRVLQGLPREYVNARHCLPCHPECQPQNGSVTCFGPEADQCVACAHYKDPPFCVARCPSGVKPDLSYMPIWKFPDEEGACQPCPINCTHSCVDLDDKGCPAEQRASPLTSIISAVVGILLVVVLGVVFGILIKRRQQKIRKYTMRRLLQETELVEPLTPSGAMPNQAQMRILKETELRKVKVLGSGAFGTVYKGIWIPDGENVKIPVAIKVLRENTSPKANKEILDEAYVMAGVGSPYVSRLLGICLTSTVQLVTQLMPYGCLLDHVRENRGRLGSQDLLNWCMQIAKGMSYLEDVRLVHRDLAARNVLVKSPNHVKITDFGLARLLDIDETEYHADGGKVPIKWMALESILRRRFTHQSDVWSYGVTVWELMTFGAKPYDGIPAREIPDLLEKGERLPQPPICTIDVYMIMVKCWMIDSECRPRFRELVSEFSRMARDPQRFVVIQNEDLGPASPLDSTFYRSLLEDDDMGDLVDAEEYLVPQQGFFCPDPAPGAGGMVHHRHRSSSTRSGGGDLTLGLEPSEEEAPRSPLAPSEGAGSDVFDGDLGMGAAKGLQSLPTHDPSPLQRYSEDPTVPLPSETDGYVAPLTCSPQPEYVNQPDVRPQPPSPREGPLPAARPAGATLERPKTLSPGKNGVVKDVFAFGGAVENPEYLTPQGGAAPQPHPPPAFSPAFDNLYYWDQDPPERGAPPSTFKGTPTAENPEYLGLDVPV
Ephrin type-A receptor 2, sequence (P29317 whole entry): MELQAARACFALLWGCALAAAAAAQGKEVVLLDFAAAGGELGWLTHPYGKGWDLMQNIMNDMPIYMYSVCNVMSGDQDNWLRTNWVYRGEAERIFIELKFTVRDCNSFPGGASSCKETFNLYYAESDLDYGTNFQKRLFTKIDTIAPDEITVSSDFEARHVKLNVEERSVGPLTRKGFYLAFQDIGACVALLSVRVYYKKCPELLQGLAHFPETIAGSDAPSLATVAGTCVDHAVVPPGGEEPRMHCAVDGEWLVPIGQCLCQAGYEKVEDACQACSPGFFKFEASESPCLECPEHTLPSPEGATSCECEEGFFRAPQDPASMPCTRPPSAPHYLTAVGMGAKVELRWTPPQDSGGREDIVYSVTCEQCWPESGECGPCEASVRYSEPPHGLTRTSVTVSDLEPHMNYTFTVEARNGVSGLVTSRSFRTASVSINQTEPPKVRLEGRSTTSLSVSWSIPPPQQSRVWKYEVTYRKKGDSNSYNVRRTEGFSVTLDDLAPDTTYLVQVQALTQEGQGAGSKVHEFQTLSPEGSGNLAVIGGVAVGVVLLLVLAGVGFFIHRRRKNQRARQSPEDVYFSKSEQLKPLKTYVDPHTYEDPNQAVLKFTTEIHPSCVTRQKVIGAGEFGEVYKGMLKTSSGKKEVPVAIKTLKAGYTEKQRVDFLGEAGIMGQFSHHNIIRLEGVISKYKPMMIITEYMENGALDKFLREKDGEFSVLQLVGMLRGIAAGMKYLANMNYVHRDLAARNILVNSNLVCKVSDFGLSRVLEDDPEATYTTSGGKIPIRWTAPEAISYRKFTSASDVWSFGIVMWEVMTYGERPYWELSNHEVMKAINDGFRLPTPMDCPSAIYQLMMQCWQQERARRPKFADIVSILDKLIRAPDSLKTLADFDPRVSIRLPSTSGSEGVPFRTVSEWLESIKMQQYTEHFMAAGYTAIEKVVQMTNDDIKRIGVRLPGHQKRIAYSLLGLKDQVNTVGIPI
Epidermal growth factor receptor, sequence (P00533 whole entry): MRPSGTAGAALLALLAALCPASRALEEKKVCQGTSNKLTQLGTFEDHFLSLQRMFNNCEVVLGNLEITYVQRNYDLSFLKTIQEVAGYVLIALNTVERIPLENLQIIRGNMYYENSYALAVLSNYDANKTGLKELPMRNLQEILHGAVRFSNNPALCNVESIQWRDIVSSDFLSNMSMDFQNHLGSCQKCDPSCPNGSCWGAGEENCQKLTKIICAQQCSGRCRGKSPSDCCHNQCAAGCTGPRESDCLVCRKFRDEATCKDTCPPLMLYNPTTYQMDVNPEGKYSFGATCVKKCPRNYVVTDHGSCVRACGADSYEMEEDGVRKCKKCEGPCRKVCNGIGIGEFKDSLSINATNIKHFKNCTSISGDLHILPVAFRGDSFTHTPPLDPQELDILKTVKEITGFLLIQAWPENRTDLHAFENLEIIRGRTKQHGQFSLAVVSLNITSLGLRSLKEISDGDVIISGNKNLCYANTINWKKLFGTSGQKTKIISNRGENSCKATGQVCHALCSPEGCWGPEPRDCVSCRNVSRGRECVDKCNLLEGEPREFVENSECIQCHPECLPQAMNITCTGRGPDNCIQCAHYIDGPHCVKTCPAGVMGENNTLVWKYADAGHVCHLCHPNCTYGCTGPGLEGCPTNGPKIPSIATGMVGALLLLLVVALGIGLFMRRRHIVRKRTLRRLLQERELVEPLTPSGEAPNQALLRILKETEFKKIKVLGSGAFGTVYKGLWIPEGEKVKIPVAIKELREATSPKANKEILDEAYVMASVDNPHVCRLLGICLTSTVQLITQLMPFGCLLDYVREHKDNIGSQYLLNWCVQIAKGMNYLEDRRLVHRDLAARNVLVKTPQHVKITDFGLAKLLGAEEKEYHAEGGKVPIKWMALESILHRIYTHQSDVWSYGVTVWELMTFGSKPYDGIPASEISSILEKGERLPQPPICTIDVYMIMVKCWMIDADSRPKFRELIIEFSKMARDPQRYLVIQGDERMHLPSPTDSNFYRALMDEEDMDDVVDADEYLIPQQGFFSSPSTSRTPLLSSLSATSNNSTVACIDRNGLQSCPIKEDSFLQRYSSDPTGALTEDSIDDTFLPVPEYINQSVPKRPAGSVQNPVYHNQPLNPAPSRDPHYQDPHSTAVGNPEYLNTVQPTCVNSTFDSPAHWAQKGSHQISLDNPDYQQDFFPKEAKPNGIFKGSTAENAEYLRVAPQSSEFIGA

In the case of `C=CC(=O)N[C@@H]1Cn2c(c(-c3ccc(Oc4ccccc4)cc3)c3c(N)ncnc32)C1=C`, the Activity [1] is reported as 12.79%, the Activity [2] is reported as “Non-Toxic” and the Activity [3] is reported as 12.5%. For the same molecule, the IC50 [4] was 55 nM, the Drug metabolism [5] was “Metabolite_Detected” and the Activity [6] was “Dose-dependent effect”. The Drug metabolism [7] was “Metabolite_Detected”, the IC50 [8] was greater than 1000 nM and the Drug metabolism [9] was “Metabolite_Detected”. The Cmax [10] was 223 ng/mL, the IC50 [11] was 1.3 nM and the Activity [12] was 14.8%. The IC50 [13] was 23.2 nM, the Activity [14] was 77.17% and the Activity [15] was 27.9%. For the same molecule, the Activity [16] was 27.6% and the Activity [17] was 34.5%.

Source: ChEMBL document CHEMBL4184325, “Discovery of 4,7-Diamino-5-(4-phenoxyphenyl)-6-methylene-pyrimido[5,4- b]pyrrolizines as Novel Bruton's Tyrosine Kinase Inhibitors” (J Med Chem, 2018)
